Most compounds without a hit are left out; they make up all but 1.2% or so of the library.
CSN deneddyl inh = CSN deneddylation inhibition; inhibition, % at 12.5 µM; Purified CSN, SCF-Nedd8-OG deneddylation, fluorescence polarization; AID 651999; 360,000 tested, 0.38% active;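 active = pattern-corrected inhibition above about 35%, with an unprinted fluorescence ratio check between 0.5 and 1.5, limit read from the data, passing the limit was not always enough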;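 note: 0% = enzyme with substrate and 100% = substrate without enzyme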
Target sequence (Q92905 whole entry, looked up, one chain of several): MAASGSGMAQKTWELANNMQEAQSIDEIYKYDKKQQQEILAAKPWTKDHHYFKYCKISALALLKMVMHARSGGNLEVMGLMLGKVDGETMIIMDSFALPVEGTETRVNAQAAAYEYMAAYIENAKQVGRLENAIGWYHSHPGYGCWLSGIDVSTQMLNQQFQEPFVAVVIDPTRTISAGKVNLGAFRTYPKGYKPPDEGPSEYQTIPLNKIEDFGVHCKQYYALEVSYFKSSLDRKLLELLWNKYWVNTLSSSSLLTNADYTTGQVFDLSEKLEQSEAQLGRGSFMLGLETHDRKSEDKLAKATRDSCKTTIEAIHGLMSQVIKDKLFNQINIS
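Material: human Csn5 produced in HEK293T cells; Input: enzyme 0.24 nM; Reagent: SCFSkp2-Nedd8OG substrate at 10 nM final; Dosing: 12.5 µM compound; Incubation: 90 min reaction at room temperature; Detection: fluorescence polarization of the substrate; Evaluation: % inhibition of substrate cleavage by Csn5; Control set: substrate-only high control, full reaction low control.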
TPT1 inhibitor = inhibitors of Candida albicans tRNA 2'-phosphotransferase TPT1. AID 1962. recombinant caTPT1, FP RNA substrate dephosphorylation. 300,000 tested, 0.81% active. inhibition, % at 5 µM;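 active = inhibition above the mean of all tested compounds plus 3 SD, set per screening campaign, cut at about 24% in these data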;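 note: plate controls were DMSO alone for no effect and ferristatin control at 100 nM for full effect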
Rtt109 HAT inh = inhibitors of Candida albicans Rtt109/Vps75 histone acetyltransferase. Q5AAJ8. purified Rtt109/Vps75, ThioGlo CoA-SH fluorescence, 4 h. inhibition, % at 34.9 µM. 330,000 tested, 0.16% active. AID 540336;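 active = inhibition of at least 50% in every replicate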
HNF4A DNA FP = change in binding of human HNF4 alpha to DNA; P41235; HNF4a-FITC DNA binding, fluorescence polarization, 1 h; activity change, % at 10 µM; 360,000 tested, 0.3% active; AID 1224865; in the data active = activity change above about 30%, passing the limit was not always enough
* marks the source's active call; other numbers are inactive results; · = no result given; + = active, no number; ! = not active in a repeat.

SMILES	CSN deneddyl inh	TPT1 inhibitor	Rtt109 HAT inh	HNF4A DNA FP
Cc1ccc(NC(=O)OCc2cc(-c3ccccc3)on2)cc1	-2	-3	56*	-1
CC(OC(=O)c1cccc(Cl)c1)C(=O)NC1CCCCC1C (centres undefined)	57*	0	-9	6
CC1CCC2(CC1)NC(=O)N(CC(=O)Nc1ccc3[nH]c(=O)[nH]c3c1)C2=O (centres undefined)	0	1	6	-2
COc1cc(/C=C(\C#N)c2ccccn2)ccc1OCc1ccccc1Cl	-2	1	5	2
Cc1nc(=O)c(-c2ccccc2)c(C)n1-c1cccc(/C=C/C(=O)O)c1	0	0	-4	0
COc1ccc(NC(=O)CN2CCN(C(C)=O)CC2)cc1S(=O)(=O)N1CCOCC1	-13	·	-9	2
Cc1cc(C(=O)NC2CCCc3ccccc32)c(C)o1 (centres undefined)	-4	1	-9	4
CCc1ccc(C(=O)CSc2ncn[nH]2)cc1	0	-4	+	6
CC(=O)Nc1cccc(OCC(=O)NC(C)c2ccc3ccccc3c2)c1 (centres undefined)	-2	1	0	-4
Cc1ccc(C(=O)Nc2ccc(F)c(S(=O)(=O)N3CCOCC3)c2)s1	1	·	2	-3
Cc1ccc(S(=O)(=O)n2cccc2C)cc1	0	-2	·	0
O=c1nc(Nc2ccc(Br)cc2)sc2ccc([N+](=O)[O-])cc12	46*	-1	4	-5
Nc1c(C(=O)N/N=C/c2ccc(Cl)cc2)cnn1-c1ccccc1	119*	1	-10	2
CC(C(=O)OCC(=O)c1ccc([N+](=O)[O-])cc1)N1C(=O)C2C3CCC(C3)C2C1=O (centres undefined)	2	-1	108*	3
O=C1c2ccccc2C(=O)c2c(NCc3cccnc3)cccc21	2	-2	2	5
S=c1[nH]nc(-c2ccco2)n1/N=C/C=C/c1ccco1	38*	0	0	-16
O=C(Nc1ccccc1)Nc1ccc(F)cc1F	1	1	·	-3
C=CC(=O)Nc1cccc(Oc2ccnc3[nH]ccc23)c1	122*	·	-14	174
CC(C)(O)C#Cc1ccc(CNC[C@H]2O[C@@H](n3cnc4c(N)ncnc43)[C@H](O)[C@@H]2O)s1	-2	·	-3	-1
O=c1[nH]c(/C=C/c2ccccc2Cl)nc2ccccc12	28	-3	1	79*
CCn1c(SCC(=O)Nc2ccc3c(c2)c2ccccc2n3CC)nnc1-c1ccco1	30	15	66*	-30
NC(=O)C1=C(N=C2CCCCC2)CCCC1	53*	·	-1	-1
Cc1cc(OCc2ccc(C(=O)NN=C3CCCC3)cc2)ccc1Cl	-2	-2	56*	-2
CCN(C[C@H]1N[C@@](CC)(C(=O)OC)[C@H]2C(=O)N(Cc3ccccc3)C(=O)[C@@H]12)C(=O)C1CCCCC1	-2	·	2	7
O=C(Nc1nc(-c2ccco2)c(-c2ccco2)s1)c1c(F)cccc1Cl	49*	·	-1	5
SMILES	CSN deneddyl inh	TPT1 inhibitor	Rtt109 HAT inh	HNF4A DNA FP
Cc1cc[n+](-c2nc3ccccc3nc2C(=C=[N-])C#N)cc1	35	20	7	26
CCS(=O)(=O)N1N=C(c2cccc(NS(C)(=O)=O)c2)CC1c1ccc(C)cc1 (centres undefined)	73*	13	5	159
Cc1cc(=O)oc(C)c1C(=O)Nc1ccc2nsnc2c1	-4	3	5	1
CCC(C)Sc1ccc(-c2nc3cc(C)ccn3c2NC2CCCCC2)cc1 (centres undefined)	21	·	7	45*!
CC1=C(C)/C(=N\OS(=O)(=O)c2ccc(C)cc2)C=CC1=O	-12	0	109*	-1
C#CCOC(=O)c1cc(Cl)c(=O)n(Cc2ccc(Cl)cc2Cl)c1	-2	-1	-6	0
COc1cccc(CCNc2ccc(N3C(=O)CC(C)C3=O)cc2[N+](=O)[O-])c1 (centres undefined)	1	1	6	2
Cc1c(C)c2c(OCC(=O)Nc3cccnc3)cc3c(c2oc1=O)CCC(C)(C)O3	11	-1	-12	55*
COc1ccc(N=C2NC(=O)/C(=C\c3ccco3)S2)cc1	23	3	9	-1
CC(C)N1C(=O)NC2NC(=O)N(C(C)C)C21 (centres undefined)	-4	·	·	-1
CCCC1=[N+](CC(=O)c2ccccc2)CCn2c(C)ccc21	-1	12	1	1
S=c1[nH]nc(-c2ccc3ccccc3n2)o1	113*	3	4	1
O=S(=O)(Cc1noc(-c2ccc(Cl)cc2)n1)Cc1ccco1	38*	1	·	14
CCN(C(=O)COC(=O)c1ccc[nH]c1=O)c1cccc2ccccc12	-4	·	-8	4
O=C1/C(=C/c2ccc(O)cc2)COc2ccccc21	89*	4	-1	5
Cc1cc(S(=O)(=O)N2CCCOC2CNC(=O)C(=O)NCCCN2CCOCC2)ccc1F (centres undefined)	-2	-2	0	4
CCCCCNC(=O)C(c1cccc2ccccc12)n1c(=O)c(-c2ccco2)nc2ccccc21 (centres undefined)	33	·	·	40*
C#CCOCCOCCOCCNc1nc(N2CCN(C(=O)CCCCCCCCCCNC(=O)[C@H](CO)n3cc(CCCSC)nn3)CC2)nc(N2CCN(C(=O)CCCCCCCCCCNC(=O)[C@H](CCCCN)n3cc(CCO)nn3)CC2)n1	14	·	29	14
CCN(C/C=C/c1ccccc1OC)Cc1ccccc1	-2	3	-3	-2
CCN1C(=O)/C(=C2/Sc3ccccc3N2CC)SC1=S	-3	5	9	4
CCn1c2ccccc2c2cc(NC(=O)COC(=O)c3ccccc3F)ccc21	6	2	-3	0
CCOc1ccc(NC(=O)CN(C)C(=O)c2ccc(-c3ccc(C(C)=O)cc3)o2)cc1OCC	-3	4	6	3
Cc1c(NC(=O)/C(C#N)=C/c2ccc(-c3ccc(Cl)c(Cl)c3)o2)c(=O)n(-c2ccccc2)n1C	3	0	4	7
CN1CCC[C@@H]1CCNC(=O)c1cccc2c1C(=O)c1ccc(N3CCCC3)cc1S2(=O)=O	27	·	10	63*
COc1ccc(N=C2S/C(=C\c3ccc(OCC(=O)O)cc3)C(=O)N2CCc2c[nH]c3ccccc23)cc1	36*	·	10	-74
CCn1c(CCn2c3ccccc3c3ccccc32)n[nH]c1=S	1	-5	50*	0
Cc1ccc2nc(C3CCCCC3)c(Cc3ccsc3)n2c1	-4	·	·	-2
CS(=O)(=O)c1ccc(Cl)c(NC(=O)CCN2C(=O)C3CC=CCC3C2=O)c1 (centres undefined)	2	·	-6	3
COc1cccc(C(=O)NC2CC3CCCC(C2)N3CC(=O)Nc2ccccc2)c1 (centres undefined)	62*	1	-2	0
CC(C)(COC(=O)c1ccccc1)N1CC2CCC(C1)O2	-5	·	4	1
